Assay outcomes from PubChem BioAssay.
CHRM5 antagonist – human M5 muscarinic receptor antagonists, primary screen, CHO cells, Fluo-8 calcium fluorescence | actives 0.59% (n = 360,000) | AID 624040, 2012 | inhibition, % at 3 µM | Muscarinic acetylcholine receptor M5 (Homo sapiens), P08912 | CHO-hM5 cells, ACh EC80;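 active = inhibition above a per-plate cutoff, the mean of that plate's test compounds plus 3 SD, cut at about 27% in these data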
M5 PAM – human M5 muscarinic receptor positive allosteric modulators, primary screen, CHO-K1 cells, Fluo-8 calcium fluorescence. Muscarinic acetylcholine receptor M5 (Homo sapiens), P08912. CHO-K1 hM5, ACh EC20 PAM; 0% = ACh EC20, 100% = ACh EC100. activation, % at 3 µM. actives 0.3% (n = 360,000). AID 624038, 2012;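 active = activation above the run cutoff, the mean activation of all test compounds plus 3 SD, cut at about 18% in these data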
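Assay system – human M5 receptor in CHO-K1 cells · Read-out – % activation, ACh-normalized · Technique – Fluo-8 calcium fluorescence · Dosing – single-point, 3 µM nominal · Incubation – Fluo-8 loading 80 min at 37 °C plus 30 min room temperature · Repeats – singlicate, one well per test compound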
M1 ag – human M1 muscarinic receptor agonists, primary screen, Fluo-8 calcium fluorescence, CHO-K1 cells, HTS; activation, % at 3 µM; Muscarinic acetylcholine receptor M1 (Homo sapiens), P11229; CHO-K1 hM1, agonist mode; 0% DMSO, 100% acetylcholine EC100; actives 0.33% (n = 360,000); AID 588814, 2011;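 active = activation above the run's mean compound activation plus 3 SD, cut at about 16% in these data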;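 also: peak over basal fluorescence ratio within a 140 s kinetic read after compound addition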
Target sequence (P11229 whole entry, looked up): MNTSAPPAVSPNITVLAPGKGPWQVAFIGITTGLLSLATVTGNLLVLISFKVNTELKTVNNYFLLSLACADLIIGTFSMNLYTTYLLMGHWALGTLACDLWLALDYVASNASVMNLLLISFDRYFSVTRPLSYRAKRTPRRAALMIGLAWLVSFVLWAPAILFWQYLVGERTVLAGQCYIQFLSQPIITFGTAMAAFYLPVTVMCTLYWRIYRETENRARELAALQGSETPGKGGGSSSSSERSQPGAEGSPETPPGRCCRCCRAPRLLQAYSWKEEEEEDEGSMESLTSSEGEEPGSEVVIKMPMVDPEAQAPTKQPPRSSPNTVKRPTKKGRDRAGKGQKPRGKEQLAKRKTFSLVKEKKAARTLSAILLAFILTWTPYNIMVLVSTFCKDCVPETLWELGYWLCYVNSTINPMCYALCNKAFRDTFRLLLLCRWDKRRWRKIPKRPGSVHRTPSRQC
CHRM1 PAM – human M1 muscarinic receptor positive allosteric modulators, primary screen, CHO-K1 cells, Fluo-8 calcium fluorescence, 1536-well. Muscarinic acetylcholine receptor M1 (Homo sapiens), P11229. CHO-K1 hM1, ACh EC20; 0% = ACh EC20, 100% = maximal ACh. activation, % at 3 µM. actives 0.088% (n = 360,000); in the data active = activation above about 19%, passing the limit was not always enough
M1 antag – human M1 muscarinic receptor antagonists, primary screen, CHO-K1 cells, Fluo-8 calcium fluorescence, 1536-well; actives 1.3% (n = 360,000); AID 588852, 2011; CHO-K1 hM1, ACh EC80 antagonist; Muscarinic acetylcholine receptor M1 (Homo sapiens), P11229; inhibition, % at 3 µM;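 active = percent inhibition above its own plate's cutoff, namely the mean of that plate's compound wells plus 3 SD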;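 also: peak over basal fluorescence ratio during 140 s after agonist addition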
M5 ag – human M5 muscarinic receptor agonists, primary screen, CHO-K1 cells, Fluo-8 calcium fluorescence; Muscarinic acetylcholine receptor M5 (Homo sapiens), P08912; CHO-K1 hM5 cells; 0% DMSO wells, 100% maximal acetylcholine response; activation, % at 3 µM; actives 0.19% (n = 360,000); AID 624037, 2012;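 active = activation above the run's mean over test compounds plus 3 SD, cut at about 23% in these data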;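 also: signal is peak over basal fluorescence ratio across the kinetic read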
Each line names hits and unclear results; the compound was inactive in the other large screens; ! = not active in a repeat. Rows were chosen to be rich in hits. Some 2.1% of all compounds tested hit in one or more screens of this group.

CCC(Sc1nc2cc3c(cc2c(=O)n1Cc1ccco1)OCO3)C(=O)Nc1cccc(OC)c1 (configuration not stated)	none
COc1ccc(NC(=O)Nc2ccc3c(c2)C(=O)N([C@H](C)CO)C[C@H](C)[C@@H](CN(C)S(=O)(=O)c2ccc(F)cc2)O3)cc1	none
O=C(COc1ccccc1)Nc1nc(-c2cccs2)cs1	none
CCN1CCN(Cc2nc3cc(NC(=O)COc4ccc([N+](=O)[O-])cc4)ccc3n2C)CC1	M1 antag 60.9
O=C(NCC1OCCCN1S(=O)(=O)c1ccc(F)cc1)C(=O)NC1CCCC1 (configuration not stated)	none
Cc1c(C(=O)OCC(=O)N2CCC(C)CC2)oc2ccccc12	none
Cc1cc(N2C(=O)C(O)=C(C(=O)c3cccs3)C2c2cccc(O)c2)no1 (configuration not stated)	none
N#Cc1ccc(COC(=O)CC(NC(N)=O)c2ccc(Cl)cc2)cc1 (configuration not stated)	none
Cc1sc2ncnc(N3CCC(C(=O)NNC(=O)COc4ccccc4Cl)CC3)c2c1C	M1 antag 32
O=C(CCCCCn1nnc2ccccc2c1=O)Nc1ccccc1Cl	none
COc1ccc(NS(=O)(=O)c2ccc(C(=O)N(C)Cc3cccs3)cc2)cc1	M1 ag 25, M5 ag 26
CCOc1ccc2c(c1)c(N=O)c(O)n2C	M5 PAM 19.7
Nc1nc(N2CCCCC2)nc2ccccc12	none
CN(C)CC/C=C1\c2ccc(F)cc2Sc2cc(F)c(Cl)cc21	CHRM5 antagonist 99, M1 antag 100
CCc1nc2ccc(C(=O)NCCC(C)C)cn2c1N(CC)CCN(C)C	none
C=CCN(CC=C)C(=O)CN1C(=O)NC(C)(c2ccc3cc(OC)ccc3c2)C1=O (configuration not stated)	none
CN1C(=O)c2ccc(N3CCCC3)cc2C1=O	none
O=C(COC(=O)c1ccc(S(=O)(=O)N2CCCC2)cc1)Nc1cccc(Br)c1	M1 antag 29
O=C(COc1ccc(-c2ccccc2)cc1)NNC(=O)NC1CCCCC1	M1 antag 33
O=C(Nc1ccc(OCCO)cc1)c1csc([C@@H]2O[C@H](CO)[C@H](O)[C@H](O)[C@H]2O)n1	none
O=C(NCCN1CCOCC1)C1CCN(c2ncnc3c2sc2cccc(F)c23)CC1	none
COC(=O)C1=CN(CC2CCCO2)C=C(C(=O)OC)C1c1cccc(O)c1 (configuration not stated)	none
COc1ccc(OCC(=O)Nc2ccc3c(c2)nc(CCN2CCN(c4ccccn4)CC2)n3C)cc1	M1 antag 64.2
COc1cc(/C=C2\SC(=S)N(NC(=O)c3cccc(O)c3)C2=O)ccc1O	M1 ag 16.5
Cc1ccc(Cn2c(SCC(=O)NCC3CCCO3)nc3c(sc4ccccc43)c2=O)cc1 (configuration not stated)	none
O=C(CNc1ccc(C(F)(F)F)cc1)Nc1cccc(S(=O)(=O)N2CCCCC2)c1	M1 antag 24.0
Cc1cc(S(=O)(=O)N2CCN(CC(=O)NC(C)(C#N)C3CC3)CC2)ccc1Br (configuration not stated)	none
O=C(c1cc(COc2ccc(F)cc2Cl)on1)N1CCN(C2CCCCC2)C(=O)C1	M1 antag 28.4
CCOC(=O)c1ccccc1NC(=O)CSc1nc2[nH]ncc2c(=O)[nH]1	M1 antag 34.7
O=C(NCCN1CCOCC1)c1cccc(S(=O)(=O)N2CCCCC2)c1	none
Cc1ccc(Cn2nnnc2CN2CCC(NC(=O)c3ccc(Br)cc3)CC2)cc1	none
CN(C)/C=N/NC(=O)c1ccc(Cl)cc1	none
CC1CC(C)CN(C(=O)/C(=C\c2ccccc2)c2ccccc2)C1 (configuration not stated)	none
CCC1CCCCN1C(=O)COC(=O)c1cncc(Br)c1 (configuration not stated)	none
O=C(N/N=C/c1ccncc1)c1ccc(OCc2ccccc2)cc1	M1 ag 21
O=C(c1ccc(S(=O)(=O)Nc2ccccc2)cc1)N1CCCC(C(F)(F)F)C1 (configuration not stated)	M1 ag 31, M5 ag 36
C=CCNC(=O)CN1CCC(c2nc3cc(C)c(C)cc3[nH]2)CC1	none
CN1CCN(Cc2nc(Cc3cccc(F)c3)no2)CC1c1ccccc1 (configuration not stated)	none
CN1CCN(CC(=O)Nc2ccc(S(=O)(=O)N(C)C)cc2)CC1	none
CCCn1c(SCC(=O)Nc2cccc(S(=O)(=O)NC3=NCCCCC3)c2)nc2ccccc2c1=O	M5 PAM 23.7
O=C(Nc1ccc(Oc2ccccc2)cc1)c1csc([C@@H]2O[C@H](CO)[C@@H](O)[C@H]2O)n1	M1 antag 34.0
Cc1cc(/C=C2/SC(=S)N(c3cccc(Cl)c3)C2=O)c(C)n1-c1cccnc1	M1 antag 27
N#CCCn1cc(/C=N/O)c(-c2ccccc2)n1	none
Cc1ccc2nc(NC(=O)c3ccc(S(=O)(=O)N4CCCc5ccccc54)cc3)sc2c1	none
CCOc1ccccc1-n1c(N)c(C(N)=O)sc1=S	M5 PAM 22
CC(=O)c1c(C)[nH]c(C(=O)O)c1C	none
CC12CCC(=O)N1C(C(=O)NNC(=O)COc1ccc(Br)cc1)CS2 (configuration not stated)	M1 antag 33.0
CCC(=O)Nc1cccc(NC(=S)NC(=O)Cc2ccccc2)c1	none
CCC(=O)c1ccc(OCC(=O)N2CCCC2)c(OC)c1	none
COc1ccccc1CC(=O)NN1C(=O)NC2(CCC(C)CC2)C1=O (configuration not stated)	none
Cc1ccc(S(=O)(=O)N2CCOC2CNC(=O)C(=O)NCC(C)C)cc1 (configuration not stated)	CHRM1 PAM 24
O=C(NNC(=O)c1cc(-c2cccnc2)nc2ccccc12)Nc1ccc(Cl)cc1	CHRM5 antagonist 38, M1 antag 63
COc1cc(C(=O)OCC(=O)Nc2c(C)n(C)n(-c3ccccc3)c2=O)c([N+](=O)[O-])cc1OC	none
C#Cc1ccc(C(=O)NCc2ccc(N3CCCC3=O)cc2)cc1	none
O=C(Nc1nnc(SCc2ccccn2)s1)C1CC(=O)N(c2ccc(F)cc2)C1 (configuration not stated)	M1 antag 25
